Where a SMILES comes first, the peptide text is derived from it. The star is where a group is joined. X1 = CSCC[C@H](NC[C@H](CC(C)C)N*)C(N)=O; X2 = CC(=O)NC[C@H](CC(C)C)N*; For = O=C*
How the values were obtained:
Type in all cases: functional
[1] = molecular target: Gastrin-releasing peptide receptor (Rattus norvegicus) (UniProt P52500); test: Tested for the inhibition of Bombesin-stimulated amylase release in the presence of 0.2 nM of bombesin in rat pranceatic acini
Method in brief: (§1)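 Dispersed rat pancreatic acini prepared by collagenase digestion (300 units/20 mL), washed through 4% BSA. Incubated 30 min at 37 °C under 100% oxygen in HEPES buffer (pH 7.4) with 0.5 mM CaCl₂, 1% albumin and trypsin inhibitor, with peptide plus 0.2 nM BN. Amylase (Phadebas test) released, as percent of initial acinar content, normalized to BN alone; triplicate measurements.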

[2] = molecular target: Gastrin-releasing peptide receptor (Rattus norvegicus) (UniProt P52500); test: Tested for the inhibition of Bombesin-stimulated amylase release at 5 uM concentration in the presence of 0.2 nM of bombesin in rat pranceatic acini; method in brief: as §1
[3] = molecular target: Gastrin-releasing peptide receptor (Rattus norvegicus) (UniProt P52500); test: Tested for the inhibition of Bombesin-stimulated amylase release at 50 nM concentration in rat pranceatic acini; method in brief: as §1
[4] = molecular target: Gastrin-releasing peptide receptor (Rattus norvegicus) (UniProt P52500); test: Tested for the inhibition of Bombesin-stimulated amylase release at 50 nM concentration in the presence of 0.2 nM of bombesin in rat pranceatic acini; method in brief: as §1
[5] = molecular target: Gastrin-releasing peptide receptor (Rattus norvegicus) (UniProt P52500); test: Tested for the inhibition of Bombesin-stimulated amylase release at 5 uM concentration in rat pranceatic acini; method in brief: as §1
[6] = molecular target: Gastrin-releasing peptide receptor (Rattus norvegicus) (UniProt P52500); test: Tested for the inhibition of bombesin-stimulated amylase release in rat pranceatic acini; method in brief: as §1

Chain of Gastrin-releasing peptide receptor (Rattus norvegicus) (P52500 whole entry): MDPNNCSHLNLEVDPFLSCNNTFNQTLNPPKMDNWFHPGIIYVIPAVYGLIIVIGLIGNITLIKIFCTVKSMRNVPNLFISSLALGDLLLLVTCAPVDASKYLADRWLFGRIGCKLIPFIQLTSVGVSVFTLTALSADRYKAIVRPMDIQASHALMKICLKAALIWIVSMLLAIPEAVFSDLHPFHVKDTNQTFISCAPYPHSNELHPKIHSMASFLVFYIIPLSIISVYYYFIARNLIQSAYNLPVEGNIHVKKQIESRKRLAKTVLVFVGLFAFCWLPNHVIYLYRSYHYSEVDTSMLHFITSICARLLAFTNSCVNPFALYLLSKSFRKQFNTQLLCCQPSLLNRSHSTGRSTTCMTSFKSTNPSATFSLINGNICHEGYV

Row | Release [1] [%] | Release [2] [%] | Release [3] [%] | Release [4] [%] | Release [5] [%] | Release [6] [%] | Compound
1 | 21.2 | 14.3 | 7.2 | 16 | 12.2 | 6.4 | CN[C@H](Cc1ccccc1)C(=O)N[C@@H](Cc1c[nH]c2ccccc12)C(=O)N[C@@H](C)C(=O)N[C@H](C(=O)NCC(=O)N[C@@H](Cc1c[nH]cn1)C(=O)N[C@H](CN[C@@H](CCSC)C(N)=O)CC(C)C)C(C)C
2 | 19.3 | 24.5 | 7.6 | 22.7 | 6.5 | 5.1 | CSCC[C@H](NC[C@H](CC(C)C)NC(=O)[C@H](Cc1c[nH]cn1)NC(=O)CNC(=O)[C@@H](NC(=O)[C@H](C)NC(=O)[C@H](Cc1c[nH]c2ccccc12)NC(=O)[C@H](CC(N)=O)NC(=O)CN)C(C)C)C(N)=O
3 | 17.8 | 16.1 | 4.7 | 17.9 | 4.7 | 4.8 | CSCC[C@H](NC[C@H](CC(C)C)NC(=O)[C@H](Cc1c[nH]cn1)NC(=O)CNC(=O)[C@@H](NC(=O)[C@H](C)NC(=O)[C@H](Cc1c[nH]c2ccccc12)NC(C)=O)C(C)C)C(N)=O (Ac-WAVGH-X1)
4 | 9.4 | 12.9 | – | – | 9.1 | 3.5 | CN[C@H](Cc1ccccc1)C(=O)N[C@@H](Cc1c[nH]cn1)C(=O)N[C@@H](Cc1c[nH]c2ccccc12)C(=O)N[C@@H](C)C(=O)N[C@H](C(=O)NCC(=O)N[C@@H](Cc1c[nH]cn1)C(=O)N[C@@H](CC(C)C)CN(C=O)[C@@H](CCSC)C(N)=O)C(C)C
5 | 14.4 | 8.2 | – | 14.5 | 3.6 | 3.6 | CC(=O)NC[C@H](CC(C)C)NC(=O)[C@H](Cc1c[nH]cn1)NC(=O)CNC(=O)[C@@H](NC(=O)[C@H](C)NC(=O)[C@H](Cc1c[nH]c2ccccc12)NC(=O)[C@H](Cc1c[nH]cn1)NC(=O)[C@@H](N)CCC(N)=O)C(C)C (H-QHWAVGH-X2)
6 | 9.4 | 13.1 | – | – | 9.2 | 3.5 | CSCC[C@@H](C(N)=O)N(C=O)C[C@H](CC(C)C)NC(=O)[C@H](Cc1c[nH]cn1)NC(=O)CNC(=O)[C@@H](NC(=O)[C@H](C)NC(=O)[C@H](Cc1c[nH]c2ccccc12)NC(=O)[C@H](Cc1c[nH]cn1)NC(=O)[C@H](CC(N)=O)NC(=O)CN)C(C)C
7 | 9.4 | 9.9 | – | – | 9 | 3.5 | CN[C@@H](Cc1ccccc1)C(=O)N[C@@H](Cc1c[nH]cn1)C(=O)N[C@@H](Cc1c[nH]c2ccccc12)C(=O)N[C@@H](C)C(=O)N[C@H](C(=O)NCC(=O)N[C@@H](Cc1c[nH]cn1)C(=O)N[C@@H](CC(C)C)CN(C=O)[C@@H](CCSC)C(N)=O)C(C)C
8 | 15.7 | 3.4 | – | 9 | 3 | 3 | CC(=O)NC[C@H](CC(C)C)NC(=O)[C@H](Cc1c[nH]cn1)NC(=O)CNC(=O)[C@@H](NC(=O)[C@H](C)NC(=O)[C@H](Cc1c[nH]c2ccccc12)NC(=O)[C@H](Cc1c[nH]cn1)NC(=O)[C@H](N)Cc1ccccc1)C(C)C
9 | 15.9 | 4 | – | 12.2 | 3.6 | 3.1 | CC(=O)NC[C@H](CC(C)C)NC(=O)[C@H](Cc1c[nH]cn1)NC(=O)CNC(=O)[C@@H](NC(=O)[C@H](C)NC(=O)[C@H](Cc1c[nH]c2ccccc12)NC(=O)[C@H](Cc1c[nH]cn1)NC(=O)[C@H](CCC(N)=O)NC(C)=O)C(C)C (Ac-QHWAVGH-X2)
10 | 14.6 | 3.6 | – | 10.3 | – | 3.3 | CC(=O)NC[C@H](CC(C)C)NC(=O)[C@H](Cc1c[nH]cn1)NC(=O)CNC(=O)[C@@H](NC(=O)[C@H](C)NC(=O)[C@H](Cc1c[nH]c2ccccc12)NC(=O)[C@H](CCC(N)=O)NC(=O)[C@H](N)Cc1ccccc1)C(C)C
11 | 17.4 | 6.3 | 5.1 | 6.3 | 6 | 5.3 | CCCCC[C@H](CC(C)C)NC(=O)[C@H](Cc1c[nH]cn1)NC(=O)CNC(=O)[C@@H](NC(=O)[C@H](C)NC(=O)[C@H](Cc1c[nH]c2ccccc12)NC(=O)[C@@H](Cc1c[nH]cn1)NC(=O)C(C)(C)C)C(C)C
12 | 20.2 | 3.7 | – | 16.7 | 3.6 | 2.9 | CC(=O)NC[C@H](CC(C)C)NC(=O)[C@H](Cc1c[nH]cn1)NC(=O)CNC(=O)[C@@H](NC(=O)[C@H](C)NC(=O)[C@H](Cc1c[nH]c2ccccc12)NC(=O)[C@H](Cc1c[nH]cn1)NC(=O)[C@@H](Cc1ccccc1)NC(C)=O)C(C)C
13 | 10.4 | 13 | – | – | 10.3 | 3.7 | CSCC[C@@H](C(N)=O)N(C=O)C[C@H](CC(C)C)NC(=O)[C@H](Cc1c[nH]cn1)NC(=O)CNC(=O)[C@@H](NC(=O)[C@H](C)NC(=O)[C@H](Cc1c[nH]c2ccccc12)NC(=O)[C@H](Cc1c[nH]cn1)NC(=O)[C@H](N)Cc1ccccc1)C(C)C
14 | 18.3 | 13.1 | 5.3 | 19.6 | 5.7 | 5.3 | CSCC[C@H](NC[C@H](CC(C)C)NC(=O)[C@H](Cc1c[nH]cn1)NC(=O)CNC(=O)[C@@H](NC(=O)[C@H](C)NC(=O)[C@H](Cc1c[nH]c2ccccc12)NC(=O)[C@H](N)Cc1ccccc1)C(C)C)C(N)=O
15 | 17.6 | 18.1 | 5.4 | 20.8 | 5.3 | 4.9 | CSCC[C@H](NC[C@H](CC(C)C)NC(=O)[C@H](Cc1c[nH]cn1)NC(=O)CNC(=O)[C@@H](NC(=O)[C@H](C)NC(=O)[C@@H](N)Cc1c[nH]c2ccccc12)C(C)C)C(N)=O (H-WAVGH-X1)
16 | 17.4 | 6.2 | 3 | 11.6 | 2.7 | 2.8 | CC(C)C[C@@H](CN[C@@H](CC(C)C)C(N)=O)NC(=O)[C@H](Cc1c[nH]cn1)NC(=O)CNC(=O)[C@@H](NC(=O)[C@H](C)NC(=O)[C@H](Cc1c[nH]c2ccccc12)NC(=O)[C@H](CCC(N)=O)NC(=O)[C@H](CC(N)=O)NC(=O)CNC(=O)[C@H](CC(C)C)NC(=O)[C@H](CCCN=C(N)N)NC(=O)[C@H](CCC(N)=O)NC(=O)[C@@H]1CCC(=O)N1)C(C)C
17 | 10.4 | 11.6 | – | – | 13.3 | 3.7 | CSCC[C@@H](C(N)=O)N(C=O)C[C@H](CC(C)C)NC(=O)[C@H](Cc1c[nH]cn1)NC(=O)CNC(=O)[C@@H](NC(=O)[C@H](C)NC(=O)[C@H](Cc1c[nH]c2ccccc12)NC(=O)[C@H](Cc1c[nH]cn1)NC(=O)[C@@H](Cc1ccccc1)NC(=O)CN)C(C)C
18 | 16 | 12.5 | – | 15.8 | – | 3.2 | CC(=O)NC[C@H](CC(C)C)NC(=O)[C@H](Cc1c[nH]cn1)NC(=O)CNC(=O)[C@@H](NC(=O)[C@H](C)NC(=O)[C@H](Cc1cn(C=O)c2ccccc12)NC(=O)[C@H](Cc1c[nH]cn1)NC(=O)[C@H](CCC(N)=O)NC(C)=O)C(C)C (Ac-QHW(For)AVGH-X2)
19 | 16.5 | 4.3 | – | 14.8 | – | 3 | CC(=O)NC[C@H](CC(C)C)NC(=O)[C@H](Cc1c[nH]cn1)NC(=O)CNC(=O)[C@@H](NC(=O)[C@H](C)NC(=O)[C@H](Cc1c[nH]c2ccccc12)NC(=O)[C@H](CCC(N)=O)NC(=O)[C@@H](Cc1ccccc1)NC(C)=O)C(C)C
20 | 20.3 | 4.8 | – | 16.2 | 3.1 | 3.2 | CC(=O)NC[C@H](CC(C)C)NC(=O)[C@H](Cc1c[nH]cn1)NC(=O)CNC(=O)[C@@H](NC(=O)[C@H](C)NC(=O)[C@H](Cc1cn(C=O)c2ccccc12)NC(=O)[C@H](Cc1c[nH]cn1)NC(=O)[C@H](N)Cc1ccccc1)C(C)C
